ChEMBL document CHEMBL1131215, “Anhydrolide macrolides. 1. Synthesis and antibacterial activity of 2,3-anhydro-6-O-methyl 11,12-carbamate erythromycin A analogues” (1998)
Values after ≈ are worked out from the molar mass of the structure shown.

Key:
Type in all cases: functional
Streptococcus pneumoniae [1] = test: In vitro antibacterial activity against ATCC 6303 strain of Streptococcus pneumoniae; settings: Streptococcus pneumoniae, ATCC 6303
Method in brief: (§1)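 MIC determined by standard agar dilution; values in μg/mL.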

Staphylococcus aureus [2] = test: In vitro antibacterial activity against 6538P strain of Staphylococcus aureus; settings: Staphylococcus aureus; method in brief: as §1
[3] = In vitro antibacterial activity against A-5278 strain of Staphylococcus aureus; settings: Staphylococcus aureus; method in brief: as §1
Haemophilus influenzae = test: In vitro antibacterial activity against DILL strain of Haemophilus influenzae.; method in brief: as §1
Staphylococcus aureus [4] = test: In vitro antibacterial activity against A5177 strain of Staphylococcus aureus; settings: Staphylococcus aureus; method in brief: as §1
Streptococcus pyogenes [5] = test: In vitro antibacterial activity against PIU 2548 strain of Streptococcus pyogenes; settings: Streptococcus pyogenes; method in brief: as §1
Streptococcus pneumoniae [6] = test: In vitro antibacterial activity against 5649 strain of Streptococcus pneumoniae; settings: Streptococcus pneumoniae; method in brief: as §1
Streptococcus pneumoniae [7] = test: In vitro antibacterial activity against Streptococcus pneumoniae 5979; method in brief: as §1
Streptococcus pyogenes [8] = test: In vitro antibacterial activity against 930 strain of Streptococcus pyogenes; settings: Streptococcus pyogenes; method in brief: as §1
Streptococcus pneumoniae [9] = test: In vivo antibacterial activity in mice infected with Streptococcus pneumoniae ATCC 6303
Mus musculus [10] = test: Effective dose when administered subcutaneously in mice infected with Staphylococcus aureus NCTC-10649M.; settings: sc
Method in brief: (§2)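 Mice infected intraperitoneally with 1000 × LD₅₀ (S. aureus) or […] × LD₅₀ (S. pneumoniae). Compound given orally (po) or subcutaneously (sc) at 1 and 5 h post-infection. ED₅₀ expressed in mg/kg/day with 95% confidence interval.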

Staphylococcus aureus [11] = test: In vivo antibacterial activity in mice infected with Staphylococcus aureus NCTC-10649M.
Mus musculus [12] = test: Effective dose when administered subcutaneously in mice infected with Streptococcus pneumoniae ATCC 6303; settings: sc; method in brief: as §2
Streptococcus pneumoniae [13] = test: In vitro antibacterial activity against 5979 strain of Streptococcus pneumoniae; method in brief: as §1
Mus musculus [14] = test: Effective dose when administered orally in mice infected with Streptococcus pneumoniae ATCC 6303; settings: po; method in brief: as §2
Mus musculus [15] = test: Effective dose when administered orally in mice infected with Staphylococcus aureus NCTC-10649M.; settings: po; method in brief: as §2

MIC (Streptococcus pneumoniae [1])	MIC (Staphylococcus aureus [2])	MIC [3]	MIC (Haemophilus influenzae)	MIC (Staphylococcus aureus [4])	MIC (Streptococcus pyogenes [5])	MIC (Streptococcus pneumoniae [6])	MIC (Streptococcus pneumoniae [7])	MIC (Streptococcus pyogenes [8])	MIC (Streptococcus pneumoniae [9])	MIC (Staphylococcus aureus [11])	MIC (Streptococcus pneumoniae [13])	Compound	ED50 (Mus musculus [10])	ED50 (Mus musculus [12])	ED50 (Mus musculus [14])	ED50 (Mus musculus [15])
0.03 µg/mL (≈ 0.0428 µM)	0.39 µg/mL (≈ 0.556 µM)	50 µg/mL (≈ 71.3 µM)	32 µg/mL (≈ 45.7 µM)	0.1 µg/mL (≈ 0.143 µM)	0.01 µg/mL (≈ 0.0143 µM)	1 µg/mL (≈ 1.43 µM)	64 µg/mL (≈ 91.3 µM)	25 µg/mL (≈ 35.7 µM)	–	–	–	CC[C@H]1OC(=O)/C(C)=C/[C@H](C)[C@@H](O[C@@H]2O[C@H](C)C[C@H](N(C)C)[C@H]2O)[C@@](C)(OC)C[C@@H](C)C(=O)[C@H](C)[C@H]2N(CCc3ccccc3)C(=O)O[C@]12C	–	–	–	–
0.12 µg/mL (≈ 0.156 µM)	0.39 µg/mL (≈ 0.507 µM)	12.5 µg/mL (≈ 16.2 µM)	32 µg/mL (≈ 41.6 µM)	0.39 µg/mL (≈ 0.507 µM)	0.2 µg/mL (≈ 0.26 µM)	2 µg/mL (≈ 2.6 µM)	–	6.2 µg/mL (≈ 8.05 µM)	0.12 µg/mL (≈ 0.156 µM)	0.39 µg/mL (≈ 0.507 µM)	8 µg/mL (≈ 10.4 µM)	CC[C@H]1OC(=O)/C(C)=C/[C@H](C)[C@@H](O[C@@H]2O[C@H](C)C[C@H](N(C)C)[C@H]2O)[C@@](C)(OC)C[C@@H](C)C(=O)[C@H](C)[C@H]2N(CCc3ccc(Cl)c(Cl)c3)C(=O)O[C@]12C	> 40 mg/kg/day	> 16 mg/kg/day	> 40 mg/kg/day	> 100 mg/kg/day
